Test results published in ChEMBL document CHEMBL3616436, “Synthesis, cytotoxicity and antimicrobial activity of thiourea derivatives incorporating 3-(trifluoromethyl)phenyl moiety” (Eur J Med Chem, 2015).
Converted amounts (≈) assume the structure as drawn. The source made the active and inactive calls. The rule behind the calls is not given here.

Experiments:
Bacillus cereus = test: Antimicrobial activity against Bacillus cereus ATCC 11778 at 400 ug after 18 hrs by disc-diffusion method; format: functional; conditions: ATCC 11778, 18 h, read-out: IZ
In short: (§1)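 Disc diffusion on Mueller-Hinton II agar per CLSI; 9 mm paper discs loaded with 400 µg compound from DMSO solution, dried, placed on agar; growth inhibition zone diameter read after 18 h at 35°C.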

Enterococcus faecalis = test: Antimicrobial activity against Enterococcus faecalis ATCC 29212 at 400 ug after 18 hrs by disc-diffusion method; format: functional; in short: as §1
[1] = Cytotoxicity against bovine MDBK cells assessed as cell viability after 48 to 96 hrs by MTT assay; format: cell-based, Bos taurus; conditions: cattle
Staphylococcus aureus [2] = test: Antimicrobial activity against Staphylococcus aureus ATCC 6538 after 18 hrs by twofold serial microdilution method; format: functional; conditions: ATCC 6538, 18 h
Staphylococcus aureus [3] = test: Antimicrobial activity against Staphylococcus aureus ATCC 6538 at 400 ug after 18 hrs by disc-diffusion method; format: functional; conditions: ATCC 6538, 18 h, read-out: IZ; in short: as §1
Micrococcus luteus [4] = test: Antimicrobial activity against Micrococcus luteus ATCC 10240 at 400 ug after 18 hrs by disc-diffusion method; format: functional; conditions: ATCC 10240, 18 h, read-out: IZ; in short: as §1
[5] = Antiviral activity against Bovine viral diarrhea virus 1-NADL ATCC VR-534 infected in MDBK cells assessed as protection against virus-induced cytopathogenicity after 3 to 4 days by MTT assay; format: functional, cell-based; conditions: Bovine viral diarrhea virus isolates and strains, ATCC VR-534, MDBK
In short: (§2)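 Cells seeded in 96-well plates (BHK 5x10^4, MDBK 3x10^4 cells/well), grown overnight to confluence, infected at m.o.i. 0.01 (BHK for Reo-1, MDBK for BVDV); serial compound dilutions in maintenance medium with 0.5% inactivated FBS added after 1 h; viability by MTT after 3–4 days at 37°C; EC50 for 50% protection by linear regression.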

[6] = tested on: Staphylococcus epidermidis; test: Antimicrobial activity against Staphylococcus epidermidis ATCC 12228 after 18 hrs by twofold serial microdilution method; format: functional; conditions: ATCC 12228, 18 h
Bacillus subtilis = test: Antimicrobial activity against Bacillus subtilis ATCC 6633 at 400 ug after 18 hrs by disc-diffusion method; format: functional; conditions: ATCC 6633, 18 h, read-out: IZ; in short: as §1
[7] = tested on: Vesicular stomatitis virus; test: Antiviral activity against Vesicular stomatitis virus ATCC VR 1540 infected in African green monkey Vero 76 cells assessed as reduction of virus-plaque formation after 2 days by crystal violet staining; format: functional, organism-based; conditions: ATCC VR 1540, Vero, 48 h
Human alphaherpesvirus 1 = test: Antiviral activity against Human herpesvirus 1 KOS ATCC VR-1493 infected in African green monkey Vero 76 cells assessed as reduction of virus-plaque formation after 3 days by crystal violet staining; format: functional, organism-based; conditions: Human alphaherpesvirus 1, KOS ATCC VR1493, Vero, 72 h
In short: (§3)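 Plaque reduction: Vero-76 at 2x10^5 cells/well grown to confluent monolayers, infected 2 h at 50–100 PFU/well; after removing unadsorbed virus, overlay of D-MEM, 1% inactivated FBS, 0.75% methylcellulose with or without serial compound dilutions; 3 days at 37°C, fixed and stained with crystal violet in 50% ethanol, plaques counted; EC50 by linear regression.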

WIL2-NS = test: Cytotoxicity against human WIL2-NS cells after 96 hrs by MTT assay; format: functional
In short: (§4)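 Leukaemia/lymphoma lines seeded at 1×10^5 cells/ml in RPMI-1640 with 10% FCS and penicillin/streptomycin; incubated with serial dilutions at 37°C, 5% CO2; viability by MTT after 96 h; value is concentration reducing proliferation by 50%, with untreated controls undergoing at least three rounds of multiplication.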

[8] = Cytotoxicity against African green monkey Vero 76 cells assessed as cell viability after 48 to 96 hrs by crystal violet staining; format: cell-based; conditions: chlorocebus sabaeus
Enterococcus hirae = test: Antimicrobial activity against Enterococcus hirae ATCC 10541 at 400 ug after 18 hrs by disc-diffusion method; format: functional; conditions: ATCC 10541, 18 h, read-out: IZ; in short: as §1
[9] = Cytotoxicity against BHK cells assessed as cell viability after 48 to 96 hrs by MTT assay; format: cell-based, Mesocricetus auratus; conditions: hamster
Micrococcus luteus [10] = test: Antimicrobial activity against Micrococcus luteus ATCC 9341 at 400 ug after 18 hrs by disc-diffusion method; format: functional; conditions: ATCC 9341, 18 h, read-out: IZ; in short: as §1
[11] = tested on: Staphylococcus epidermidis; test: Antimicrobial activity against Staphylococcus epidermidis ATCC 35984 after 18 hrs by twofold serial microdilution method; format: functional; conditions: ATCC 35984, 18 h
Coxsackievirus B5 = test: Antiviral activity against Human coxsackievirus B5 ATCC VR-29 infected in African green monkey Vero 76 cells assessed as reduction of virus-plaque formation after 3 days by crystal violet staining; format: functional, organism-based; conditions: Enterovirus B, ATCC VR-29, Vero, 72 h; in short: as §3
Staphylococcus aureus [12] = test: Antimicrobial activity against Staphylococcus aureus ATCC 25923 after 18 hrs by twofold serial microdilution method; format: functional; conditions: ATCC 25923, 18 h
[13] = tested on: Mammalian orthoreovirus 1; test: Antiviral activity against Reovirus type-1 ATCC VR-214 infected in BHK cells assessed as protection against virus-induced cytopathogenicity after 3 to 4 days by MTT assay; format: functional, cell-based; conditions: Mammalian orthoreovirus 1, ATCC VR-214, BHK; in short: as §2
[14] = tested on: Mycobacterium tuberculosis; test: Antimycobacterial activity against drug-sensitive Mycobacterium tuberculosis Spec. 192; format: functional
In short: (§5)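 Classical test-tube successive-dilution method in Youmans' modification of Proskauer and Beck liquid medium with 10% bovine serum. Inoculum came from 14-day cultures. DMSO stock was 10 mg/mL, diluted geometrically in medium. Tubes were incubated at 37 °C. Concentrations tested were 3.1, 6.2, 12.5, 25, 50 and 100 µg/ml. MIC is the minimum concentration inhibiting growth relative to compound-free tubes.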

Staphylococcus aureus [15] = test: Antimicrobial activity against Staphylococcus aureus NCTC 4163 after 18 hrs by twofold serial microdilution method; format: functional; conditions: NCTC 4163, 18 h
Poliovirus 1 = test: Antiviral activity against Poliovirus type 1 ATCC VR-1562 infected in African green monkey Vero 76 cells assessed as reduction of virus-plaque formation after 2 days by crystal violet staining; format: functional, organism-based; conditions: Enterovirus C, ATCC VR-1562, Vero, 48 h
CCRF-SB = test: Cytotoxicity against human CCRF-SB cells after 96 hrs by MTT assay; format: functional; in short: as §4
Proteus vulgaris = test: Antimicrobial activity against Proteus vulgaris NCTC 4635 at 400 ug after 18 hrs by disc-diffusion method; format: functional; in short: as §1
Yellow fever virus = test: Antiviral activity against Yellow fever virus 17D infected in BHK cells assessed as protection against virus-induced cytopathogenicity after 3 to 4 days by MTT assay; format: functional, cell-based
[16] = Cytotoxicity against human MT4 cells; format: cell-based
Staphylococcus aureus [17] = test: Antimicrobial activity against Staphylococcus aureus NCTC 4163 at 400 ug after 18 hrs by disc-diffusion method; format: functional; conditions: NCTC 4163, 18 h, read-out: IZ; in short: as §1
[18] = tested on: Human immunodeficiency virus 1; test: Antiviral activity against HIV1 3B infected in human MT4 cells assessed as protection against virus-induced cytopathogenicity by MTT assay; format: functional, organism-based; conditions: Human immunodeficiency virus 1, 3B
Staphylococcus aureus [19] = test: Antimicrobial activity against Staphylococcus aureus ATCC 25923 at 400 ug after 18 hrs by disc-diffusion method; format: functional; conditions: ATCC 25923, 18 h, read-out: IZ; in short: as §1
Staphylococcus aureus [20] = test: Antimicrobial activity against Staphylococcus aureus ATCC 29213 after 18 hrs by twofold serial microdilution method; format: functional; conditions: ATCC 29213, 18 h
[21] = tested on: Staphylococcus epidermidis; test: Antimicrobial activity against Staphylococcus epidermidis ATCC 12228 at 400 ug after 18 hrs by disc-diffusion method; format: functional; conditions: ATCC 12228, 18 h, read-out: IZ; in short: as §1
CCRF-CEM = test: Cytotoxicity against human CCRF-CEM cells after 96 hrs by MTT assay; format: functional; in short: as §4
[22] = tested on: Staphylococcus epidermidis; test: Antimicrobial activity against Staphylococcus epidermidis ATCC 35984 at 400 ug after 18 hrs by disc-diffusion method; format: functional; conditions: ATCC 35984, 18 h, read-out: IZ; in short: as §1
Staphylococcus aureus [23] = test: Antimicrobial activity against Staphylococcus aureus ATCC 29213 at 400 ug after 18 hrs by disc-diffusion method; format: functional; conditions: ATCC 29213, 18 h, read-out: IZ; in short: as §1
[24] = tested on: Mycobacterium tuberculosis; test: Antimycobacterial activity against Mycobacterium tuberculosis H37Rv ATCC 25618; format: functional; in short: as §5
Vaccinia virus = test: Antiviral activity against Human Vaccinia virus ATCC VR-1549 infected in African green monkey Vero 76 cells assessed as reduction of virus-plaque formation after 3 days by crystal violet staining; format: functional, organism-based; conditions: Orthopoxvirus vaccinia, ATCC VR-1549, Vero, 72 h

For O=[N+]([O-])c1ccc(NC(=S)Nc2cccc(C(F)(F)F)c2)cc1, the zone of inhibition at 400 µg/disc (Bacillus cereus) was 15 mm, the “inhibition zone (IZ)” value (Enterococcus faecalis) was “inactive” and the CC50 [1] was 10 µM. It also gave an MIC (Staphylococcus aureus [2]) of 64 µg/mL (≈ 188 µM), a zone of inhibition at 400 µg/disc (Staphylococcus aureus [3]) of 15 mm and a zone of inhibition at 400 µg/disc (Micrococcus luteus [4]) of 13 mm. The EC50 [5] was greater than 10 µM, the MIC [6] was 64 µg/mL (≈ 188 µM) and the zone of inhibition at 400 µg/disc (Bacillus subtilis) was 15 mm. For the same compound, the EC50 [7] was greater than 10 µM, the EC50 (Human alphaherpesvirus 1) was greater than 10 µM and the CC50 (WIL2-NS) was 9.4 µM. The CC50 [8] was 10 µM, the zone of inhibition at 400 µg/disc (Enterococcus hirae) was 13 mm and the CC50 [9] was 9.5 µM. It also gave a zone of inhibition at 400 µg/disc (Micrococcus luteus [10]) of 13 mm, an MIC [11] of 64 µg/mL (≈ 188 µM) and an EC50 (Coxsackievirus B5) greater than 10 µM. For the same compound, the MIC (Staphylococcus aureus [12]) was 128 µg/mL (≈ 375 µM), the EC50 [13] was greater than 9.5 µM and the MIC [14] was greater than 100 µg/mL. For the same compound, the MIC (Staphylococcus aureus [15]) was 128 µg/mL (≈ 375 µM), the EC50 (Poliovirus 1) was greater than 10 µM and the CC50 (CCRF-SB) was 8.2 µM. The “inhibition zone (IZ)” value (Proteus vulgaris) was “inactive”, the EC50 (Yellow fever virus) was greater than 9.5 µM and the CC50 [16] was 9.2 µM. It also gave a zone of inhibition at 400 µg/disc (Staphylococcus aureus [17]) of 16 mm, an EC50 [18] greater than 9.2 µM and a zone of inhibition at 400 µg/disc (Staphylococcus aureus [19]) of 20 mm. It also gave an MIC (Staphylococcus aureus [20]) of 64 µg/mL (≈ 188 µM), a zone of inhibition at 400 µg/disc [21] of 13 mm and a CC50 (CCRF-CEM) of 8.7 µM. The zone of inhibition at 400 µg/disc [22] was 12 mm, the zone of inhibition at 400 µg/disc (Staphylococcus aureus [23]) was 16 mm and the MIC [24] was 50 µg/mL (≈ 146 µM). For the same compound, the EC50 (Vaccinia virus) was greater than 10 µM.
